# Assay results from ChEMBL document CHEMBL1240337, “Identification of proteases that regulate erythrocyte rupture by the malaria parasite Plasmodium falciparum” (Nat Chem Biol, 2008).
# Activity calls are given as the source filed them. The rule behind the calls is not given here.
# Tests used:
# Plasmodium falciparum [1] = test: Antiplasmodial activity against Plasmodium falciparum schizont infected in human erythrocytes assessed as effect on schizont morphology at 1 to 100 uM after 24 by propidium iodide staining-based FACS analysis; format: functional, organism-based
# Plasmodium falciparum [2] = test: Inhibition of Plasmodium falciparum SUB1-mediated SERA5 processing at 1 1 to 100 uM after 6 to 8 hrs by SDS-PAGE
# Method in brief: (§1)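 Percoll-enriched schizonts (36–40 h post invasion) treated with inhibitor for 6–8 h in serum-free RPMI. Medium run on 8% SDS-PAGE; schizont pellet solubilized in SDS loading buffer. SERA5 detected by western blot with a monoclonal recognizing the P50 product; PfSUB1 detected with antisera.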
# [3] = Inhibition of Plasmodium falciparum SUB1 by fluorescence spectrophotometry
# Method in brief: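 Recombinant PfSUB1 cleavage of the fluorogenic peptide substrate pepF1-6R measured over a range of inhibitor concentrations. IC50 taken from the curve fit.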
# Plasmodium falciparum [4] = test: Antiplasmodial activity against Plasmodium falciparum schizont infected in human erythrocytes assessed as effect on parasite ring-to-schizont morphology at 1 to 100 uM after 24 by propidium iodide staining-based FACS analysis; format: functional, organism-based
# Plasmodium falciparum [5] = test: Antiplasmodial activity against Plasmodium falciparum schizont infected in human erythrocytes assessed as inhibition of ring-stage parasite growth at 1 to 100 uM after 24 by propidium iodide staining-based FACS analysis; format: functional, organism-based
# [6] = Cytotoxicity against african green monkey BSC1 cells after 24 hrs by celltiter glo assay; format: cell-based; conditions: chlorocebus aethiops, bsc-1, 24 h
# Method in brief: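 BSC-1 African green monkey kidney epithelial cells exposed to compounds; viability read by CellTiter-Glo luminescence.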
# [7] = target: T1, Protease, putative (Plasmodium falciparum 3D7) (UniProt Q8I1Y2); test: Inhibition of Plasmodium falciparum 3D7 PFD0230c-mediated SERA5 processing at 1 1 to 100 uM after 6 to 8 hrs by SDS-PAGE; method in brief: as §1
# T1 sequence (whole entry): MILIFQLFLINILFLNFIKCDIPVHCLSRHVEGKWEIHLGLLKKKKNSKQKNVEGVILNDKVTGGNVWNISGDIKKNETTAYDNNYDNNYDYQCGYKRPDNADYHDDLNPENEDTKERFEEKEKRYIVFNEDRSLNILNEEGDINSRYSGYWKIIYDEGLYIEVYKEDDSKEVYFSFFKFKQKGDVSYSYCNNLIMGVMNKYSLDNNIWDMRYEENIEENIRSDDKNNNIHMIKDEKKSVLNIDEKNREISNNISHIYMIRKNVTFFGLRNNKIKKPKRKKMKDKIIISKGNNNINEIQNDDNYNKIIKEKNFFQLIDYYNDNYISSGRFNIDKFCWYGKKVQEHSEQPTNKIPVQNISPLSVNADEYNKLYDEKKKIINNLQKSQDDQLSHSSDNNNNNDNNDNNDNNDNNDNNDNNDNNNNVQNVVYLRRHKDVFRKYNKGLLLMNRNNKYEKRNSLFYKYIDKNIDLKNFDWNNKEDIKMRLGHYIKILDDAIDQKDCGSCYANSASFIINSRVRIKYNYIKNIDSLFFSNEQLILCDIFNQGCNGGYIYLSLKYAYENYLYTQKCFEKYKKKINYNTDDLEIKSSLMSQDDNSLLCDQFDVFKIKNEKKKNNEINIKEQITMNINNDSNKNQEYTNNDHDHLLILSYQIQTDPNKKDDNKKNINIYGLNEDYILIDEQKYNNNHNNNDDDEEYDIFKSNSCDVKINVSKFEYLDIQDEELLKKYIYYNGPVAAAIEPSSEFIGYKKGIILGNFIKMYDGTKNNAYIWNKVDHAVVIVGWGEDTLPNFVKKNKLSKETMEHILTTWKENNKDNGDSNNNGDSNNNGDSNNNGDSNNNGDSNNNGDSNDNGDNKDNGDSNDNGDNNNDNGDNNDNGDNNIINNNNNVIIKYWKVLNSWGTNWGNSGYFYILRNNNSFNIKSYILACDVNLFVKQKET
# Plasmodium falciparum [8] = test: Antiplasmodial activity against Plasmodium falciparum schizont infected in human erythrocytes assessed as blockade of parasite-mediated rupture of erythrocytes after 24 by propidium iodide staining-based FACS analysis; format: functional, organism-based
# Method in brief: (§2)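 Synchronous early schizonts (~36 h post invasion) exposed to inhibitor for 24 h at 37 °C. Cells fixed in 0.05% glutaraldehyde/PBS overnight at 4 °C, permeabilized with 0.25% Triton X-100 and stained with propidium iodide. Flow cytometry gated ring and schizont populations as fractions of total parasitemia, normalized to averaged DMSO wells. Triplicate runs.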
# Plasmodium falciparum [9] = test: Inhibition of Plasmodium falciparum SUB1-mediated rupture of infected human red blood cells at 50 uM after 24 hrs by propidium iodide staining-based FACS analysis
# Method in brief: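 Early schizonts (~36 h post invasion) given 50 µM compound (final) for 24 h at 37 °C, then glutaraldehyde-fixed, Triton-permeabilized and propidium iodide stained. Flow cytometric schizont fraction normalized to DMSO controls.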
# Plasmodium falciparum [10] = test: Displacement of JCP104 from Plasmodium falciparum SUB1 at 50 uM by SDS-PAGE
# [11] = target: T1, Protease, putative (Plasmodium falciparum 3D7); test: Inhibition of Plasmodium falciparum 3D7 PFD0230c-mediated rupture of infected human red blood cells after 24 hrs by propidium iodide staining-based FACS analysis; method in brief: as §2
# [12] = target: T1, Protease, putative (Plasmodium falciparum 3D7); test: Inhibition of Plasmodium falciparum 3D7 PFD0230c by fluorescence spectrophotometry
# [13] = target: T1, Protease, putative (Plasmodium falciparum 3D7); test: Inhibition of Plasmodium falciparum 3D7 PFD0230c-mediated rupture of infected human red blood cells at 10 uM after 24 hrs by giemsa staining
# Method in brief: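 Giemsa-stained thin blood films were read from schizonts exposed at 36 h post invasion to 10 µM inhibitor, to assess rupture and morphology.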
# Plasmodium falciparum [14] = test: Inhibition of Plasmodium falciparum 3D7 falcipain-2 by fluorescence spectrophotometry
# [15] = target: T2, Falcipain-3 (Plasmodium falciparum 3D7) (UniProt Q8IIL0); test: Inhibition of Plasmodium falciparum 3D7 falcipain-3 by fluorescence spectrophotometry
# T2 sequence (whole entry): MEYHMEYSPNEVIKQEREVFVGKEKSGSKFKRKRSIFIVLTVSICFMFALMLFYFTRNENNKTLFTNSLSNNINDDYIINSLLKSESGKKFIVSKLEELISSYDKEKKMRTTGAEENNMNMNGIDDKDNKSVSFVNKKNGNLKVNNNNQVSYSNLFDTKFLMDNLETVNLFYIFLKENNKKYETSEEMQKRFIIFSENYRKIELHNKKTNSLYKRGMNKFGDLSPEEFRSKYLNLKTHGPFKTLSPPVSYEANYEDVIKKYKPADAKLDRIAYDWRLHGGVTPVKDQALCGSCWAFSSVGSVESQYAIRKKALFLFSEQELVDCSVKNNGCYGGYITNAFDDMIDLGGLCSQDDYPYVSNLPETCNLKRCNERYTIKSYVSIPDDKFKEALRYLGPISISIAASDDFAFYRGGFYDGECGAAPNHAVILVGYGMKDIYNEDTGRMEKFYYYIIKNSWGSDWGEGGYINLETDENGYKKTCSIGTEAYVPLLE
# [16] = target: T3, Probable cathepsin C (Plasmodium falciparum 3D7) (UniProt Q8IIJ9); test: Inhibition of Plasmodium falciparum 3D7 cathepsin C by fluorescence spectrophotometry
# T3 sequence (whole entry): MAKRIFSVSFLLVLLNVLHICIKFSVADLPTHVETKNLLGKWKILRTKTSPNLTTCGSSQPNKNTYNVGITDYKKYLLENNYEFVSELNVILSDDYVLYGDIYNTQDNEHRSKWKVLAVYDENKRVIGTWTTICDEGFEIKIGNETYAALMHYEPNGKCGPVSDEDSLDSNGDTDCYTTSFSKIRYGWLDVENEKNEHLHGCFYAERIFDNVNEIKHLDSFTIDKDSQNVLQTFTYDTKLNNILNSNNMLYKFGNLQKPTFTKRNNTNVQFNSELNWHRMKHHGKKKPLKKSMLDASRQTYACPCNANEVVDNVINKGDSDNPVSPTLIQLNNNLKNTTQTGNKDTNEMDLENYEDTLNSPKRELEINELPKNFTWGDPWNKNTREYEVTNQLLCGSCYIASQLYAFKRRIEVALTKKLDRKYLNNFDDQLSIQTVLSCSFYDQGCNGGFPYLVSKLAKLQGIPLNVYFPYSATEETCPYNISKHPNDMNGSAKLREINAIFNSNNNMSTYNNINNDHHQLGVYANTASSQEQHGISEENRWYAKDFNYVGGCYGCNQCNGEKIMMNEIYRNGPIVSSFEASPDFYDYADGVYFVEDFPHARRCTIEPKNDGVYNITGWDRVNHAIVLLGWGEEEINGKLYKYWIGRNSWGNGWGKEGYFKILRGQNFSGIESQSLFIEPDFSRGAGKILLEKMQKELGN
# [17] = target: T4, Cysteine proteinase falcipain-1 (Plasmodium falciparum 3D7) (UniProt Q8I6V0); test: Inhibition of Plasmodium falciparum 3D7 falcipain-1 by fluorescence spectrophotometry
# T4 sequence (whole entry): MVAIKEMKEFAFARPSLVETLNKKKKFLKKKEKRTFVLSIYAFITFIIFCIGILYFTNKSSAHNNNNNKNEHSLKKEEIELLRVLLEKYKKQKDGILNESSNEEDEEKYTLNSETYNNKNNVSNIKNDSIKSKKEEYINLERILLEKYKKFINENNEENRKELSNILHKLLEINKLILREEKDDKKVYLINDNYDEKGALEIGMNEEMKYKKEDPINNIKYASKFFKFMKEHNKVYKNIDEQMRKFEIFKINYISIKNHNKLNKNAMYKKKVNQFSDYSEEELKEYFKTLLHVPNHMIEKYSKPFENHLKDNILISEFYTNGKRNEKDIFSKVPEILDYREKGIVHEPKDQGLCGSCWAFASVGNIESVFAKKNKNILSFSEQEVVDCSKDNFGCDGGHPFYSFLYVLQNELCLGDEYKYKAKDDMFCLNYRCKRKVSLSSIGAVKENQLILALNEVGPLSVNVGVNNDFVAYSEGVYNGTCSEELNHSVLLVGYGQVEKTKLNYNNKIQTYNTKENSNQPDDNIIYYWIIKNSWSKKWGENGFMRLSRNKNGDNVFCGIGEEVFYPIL
# [18] = target: T1, Protease, putative (Plasmodium falciparum 3D7); test: Inhibition of Plasmodium falciparum 3D7 PFD0230c-mediated rupture of infected human red blood cells at 1 to 100 uM after 24 hrs by propidium iodide staining-based FACS analysis
# Method in brief: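 Schizonts at 36 h post invasion treated in triplicate with 1–100 µM inhibitor for 24 h, then propidium iodide stained and analyzed by flow cytometry. Schizont accumulation is expressed as fold increase over the DMSO control.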
# [19] = target: T5, Preprocathepsin c, putative (Plasmodium falciparum 3D7) (UniProt Q8I0V1); test: Inhibition of Plasmodium falciparum 3D7 PFL2290w by fluorescence spectrophotometry
# T5 sequence (whole entry): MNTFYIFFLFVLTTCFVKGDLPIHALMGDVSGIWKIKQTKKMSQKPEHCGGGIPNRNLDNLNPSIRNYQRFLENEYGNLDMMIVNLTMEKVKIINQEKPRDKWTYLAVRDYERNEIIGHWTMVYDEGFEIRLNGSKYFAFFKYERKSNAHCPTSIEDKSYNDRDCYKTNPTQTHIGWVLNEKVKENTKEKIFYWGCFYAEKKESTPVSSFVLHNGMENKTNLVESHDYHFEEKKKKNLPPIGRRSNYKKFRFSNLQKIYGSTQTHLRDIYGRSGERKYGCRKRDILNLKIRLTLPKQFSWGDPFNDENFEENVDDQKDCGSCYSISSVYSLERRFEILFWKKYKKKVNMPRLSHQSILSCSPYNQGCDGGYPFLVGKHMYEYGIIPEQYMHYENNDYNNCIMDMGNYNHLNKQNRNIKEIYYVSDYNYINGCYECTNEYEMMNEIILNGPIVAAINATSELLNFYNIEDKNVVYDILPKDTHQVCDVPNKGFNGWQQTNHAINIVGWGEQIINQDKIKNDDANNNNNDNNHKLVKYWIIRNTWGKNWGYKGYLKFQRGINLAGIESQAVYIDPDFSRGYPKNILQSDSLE
structure (smiles),measurement,setting,value
O=C(CCCCCNC(=O)CCCC[C@H]1SC[C@H]2NC(=O)N[C@H]21)NCCCCCC(=O)Nc1ccc2c(Cl)c(OCCc3ccccc3)oc(=O)c2c1,Activity,Plasmodium falciparum [1],inactive
same,inhibition,Plasmodium falciparum [2],Active
same,IC50,[3],18 µM
same,Activity,Plasmodium falciparum [4],inactive
same,inhibition,Plasmodium falciparum [5],Active
same,Activity,[6],Non-toxic
same,inhibition,[7],Active
same,EC50,Plasmodium falciparum [8],22 µM
O=C(CCCC[C@H]1SC[C@H]2NC(=O)N[C@H]21)Nc1ccc2c(Cl)c(OCCc3ccccc3)oc(=O)c2c1,Activity,Plasmodium falciparum [9],Active
same,inhibition,Plasmodium falciparum [9],Active
same,Activity,Plasmodium falciparum [10],Active
N[C@@H](Cc1ccc(O)c([N+](=O)[O-])c1)C(=O)N[C@H](/C=C/S(=O)(=O)c1ccccc1)CCc1ccccc1,inhibition,Plasmodium falciparum [2],Active
same,inhibition,[11],Dose-dependent effect
same,inhibition,[12],Active
same,inhibition,[13],Active
same,inhibition,[7],Active
O=C(N[C@H](/C=C/S(=O)(=O)c1ccccc1)CCc1ccccc1)C1CCCN1 (stereo not given in full),inhibition,Plasmodium falciparum [14],inactive
same,inhibition,Plasmodium falciparum [2],Active
same,inhibition,[15],inactive
same,inhibition,[16],Active
same,inhibition,[17],Active
same,inhibition,[13],inactive
same,inhibition,[7],Active
same,inhibition,[18],inactive
NC(=O)[C@H](Cc1ccc(O)cc1)NC(=O)CCCCCCCCCCS(=O)(=O)/C=C/[C@H](CCc1ccccc1)NC(=O)[C@@H](N)Cc1ccc(O)c([N+](=O)[O-])c1,inhibition,[16],Active
same,inhibition,[19],Active
O=C(CCCC[C@H]1SC[C@H]2NC(=O)N[C@H]21)NCCCCCC(=O)Nc1ccc2c(Cl)c(OCCc3ccccc3)oc(=O)c2c1,Activity,Plasmodium falciparum [9],Active
same,inhibition,Plasmodium falciparum [9],Active
same,Activity,Plasmodium falciparum [10],Active
CCOC(=O)[C@H]1O[C@@H]1C(=O)N[C@H](C(=O)NCCc1ccc(O)cc1)[C@@H](C)CC,inhibition,[13],Active
